Experimental data as given in ChEMBL document CHEMBL2177006 (J Med Chem, 2012).

Tests used:
Beta-secretase 1 [1] = target: T1, Beta-secretase 1 (Homo sapiens, UniProt P56817); assay: Inhibition of BACE1 in human HEK293 cells expressing APP Swedish mutant assessed as inhibition of amyloid beta (1 to 40) production after overnight incubation by sandwich ELISA; format: cell-based
Beta-secretase 1 [2] = target: T1, Beta-secretase 1; assay: Inhibition of human recombinant BACE1 using Glu-Ile-Asp-Leu-Met-Val-Leu-Asp as substrate incubated for 60 mins prior to substrate addition measured after 60 mins by FRET assay
Rattus norvegicus = assay: Antialzheimer activity in Sprague-Dawley rat assessed as reduction in amyloid beta 40 level in CSF at 30 mg/kg, po at 4 hrs by immunoassay relative to control; format: functional; parameters: scale not given: the % may be the effect or the level left
Summary of the method: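 At the set time they were euthanized with CO2 for 2 min. CSF was drawn from the cisterna magna with a 30 gauge needle, frozen on dry ice, stored at −80 °C, then assayed for Aβ40 by Meso Scale immunoassay.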

T1 sequence (P56817 whole entry): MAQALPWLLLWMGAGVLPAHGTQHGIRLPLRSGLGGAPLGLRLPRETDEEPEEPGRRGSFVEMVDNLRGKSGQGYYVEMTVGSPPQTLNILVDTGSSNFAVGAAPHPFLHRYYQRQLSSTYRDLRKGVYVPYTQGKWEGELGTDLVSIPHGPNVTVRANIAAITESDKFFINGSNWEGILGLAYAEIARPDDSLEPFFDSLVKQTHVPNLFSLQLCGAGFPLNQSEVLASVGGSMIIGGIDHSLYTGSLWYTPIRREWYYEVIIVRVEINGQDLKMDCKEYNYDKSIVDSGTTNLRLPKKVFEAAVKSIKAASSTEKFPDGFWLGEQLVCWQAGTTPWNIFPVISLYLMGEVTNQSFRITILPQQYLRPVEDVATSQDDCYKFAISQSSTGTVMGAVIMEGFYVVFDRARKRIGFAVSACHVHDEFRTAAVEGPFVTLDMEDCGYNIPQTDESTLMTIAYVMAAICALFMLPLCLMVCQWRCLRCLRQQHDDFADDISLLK

SMILES: CC(C)(C)Cc1cnc2c(c1)[C@@H](NC[C@@H](O)[C@H](Cc1ccc3c(c1)OCO3)NC(=O)c1cccnc1)CC1(CCC1)O2
- IC50 (Beta-secretase 1 [1]): 67.6 nM
- IC50 (Beta-secretase 1 [2]): 26.1 nM

SMILES: CC(C)(C)Cc1cnc2c(c1)[C@@H](NC[C@@H](O)[C@H](Cc1ccc3c(c1)OCO3)NC(=O)c1ccc(F)nc1)CC1(CCC1)O2
- IC50 (Beta-secretase 1 [1]): 69.5 nM
- IC50 (Beta-secretase 1 [2]): 48.4 nM

SMILES: COCC(=O)N[C@@H](Cc1ccc2c(c1)OCO2)[C@H](O)CN[C@H]1CC2(CCC2)Oc2ncc(CC(C)(C)C)cc21
- IC50 (Beta-secretase 1 [1]): 16.8 nM
- IC50 (Beta-secretase 1 [2]): 5.4 nM

SMILES: CC(C)C(=O)N[C@@H](Cc1ccc2c(c1)OCO2)[C@H](O)CN[C@H]1CC2(CCC2)Oc2ncc(CC(C)(C)C)cc21
- IC50 (Beta-secretase 1 [1]): 812 nM

SMILES: CC(C)(C)Cc1cnc2c(c1)[C@@H](NC[C@@H](O)[C@H](Cc1ccc3c(c1)OCO3)NC(=O)[C@@H]1CCCO1)CC1(CCC1)O2
- IC50 (Beta-secretase 1 [1]): 27.5 nM
- IC50 (Beta-secretase 1 [2]): 20.4 nM

SMILES: C[C@@H](F)C(=O)N[C@@H](Cc1ccc2c(c1)OCO2)[C@H](O)CN[C@H]1CC2(CCC2)Oc2ncc(CC(C)(C)C)cc21
- IC50 (Beta-secretase 1 [1]): 55.5 nM

SMILES: CC(C)(C)Cc1cnc2c(c1)[C@@H](NC[C@@H](O)[C@H](Cc1ccc3c(c1)OCO3)NC(=O)c1ccccc1F)CC1(CCC1)O2
- IC50 (Beta-secretase 1 [1]): 1150 nM
- IC50 (Beta-secretase 1 [2]): 76.6 nM

SMILES: CC(C)(C)Cc1cnc2c(c1)[C@@H](NC[C@@H](O)[C@H](Cc1ccc3c(c1)OCO3)NC(=O)c1cccnc1F)CC1(CCC1)O2
- IC50 (Beta-secretase 1 [1]): 64.3 nM
- IC50 (Beta-secretase 1 [2]): 33.2 nM

SMILES: COc1ccc(C[C@H](NC(C)=O)[C@H](O)CN[C@H]2CC3(CCC3)Oc3ncc(CC(C)(C)C)cc32)cc1OC
- IC50 (Beta-secretase 1 [1]): 9.3 nM
- IC50 (Beta-secretase 1 [2]): 18.2 nM

SMILES: CC(=O)N[C@@H](Cc1ccc(OC(F)F)c(OC(F)F)c1)[C@H](O)CN[C@H]1CC2(CCC2)Oc2ncc(CC(C)(C)C)cc21
- IC50 (Beta-secretase 1 [1]): 238 nM
- IC50 (Beta-secretase 1 [2]): 35.2 nM

SMILES: CC(=O)N[C@@H](Cc1ccc2c(c1)OCO2)[C@H](O)CN[C@H]1CC2(CCC2)Oc2ncc(CC(C)(C)C)cc21
- IC50 (Beta-secretase 1 [1]): 5.5 nM
- IC50 (Beta-secretase 1 [2]): 8 nM
- Activity (Rattus norvegicus): 52%
